Reference: ChEMBL document CHEMBL1145197 (J Med Chem, 2005)

Tests used:
[1] = target: T1, Cannabinoid receptor 1 (Homo sapiens, UniProt P21554); type: cell-based, CHO
[2] = target: Cannabinoid receptor 2 (Homo sapiens, UniProt P34972); assay: In vitro displacement of CP-55940 binding to human CB2 receptor expressed in CHO cells; type: cell-based
Procedure, shortened: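 Radioligand binding on CHO cells stably expressing recombinant human CB2 receptor; affinity given as Ki (nM).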

[3] = test system: Rattus norvegicus; assay: In vivo effective dose to produce antagonism of CB agonist (CP-55940) induced hypotension in rat
[4] = test system: Mus musculus; assay: In vivo effective dose to produce antagonism of CB agonist (WIN-55212) induced hypothermia in mouse
[5] = target: ATP-dependent translocase ABCB1 (Homo sapiens, UniProt P08183); assay: Membrane passage was expressed as mean percentage of compound transported from bottom to top and from top to bottom at 3 hr after adding the compound; type: functional
Chain of ATP-dependent translocase ABCB1 (P08183 whole entry): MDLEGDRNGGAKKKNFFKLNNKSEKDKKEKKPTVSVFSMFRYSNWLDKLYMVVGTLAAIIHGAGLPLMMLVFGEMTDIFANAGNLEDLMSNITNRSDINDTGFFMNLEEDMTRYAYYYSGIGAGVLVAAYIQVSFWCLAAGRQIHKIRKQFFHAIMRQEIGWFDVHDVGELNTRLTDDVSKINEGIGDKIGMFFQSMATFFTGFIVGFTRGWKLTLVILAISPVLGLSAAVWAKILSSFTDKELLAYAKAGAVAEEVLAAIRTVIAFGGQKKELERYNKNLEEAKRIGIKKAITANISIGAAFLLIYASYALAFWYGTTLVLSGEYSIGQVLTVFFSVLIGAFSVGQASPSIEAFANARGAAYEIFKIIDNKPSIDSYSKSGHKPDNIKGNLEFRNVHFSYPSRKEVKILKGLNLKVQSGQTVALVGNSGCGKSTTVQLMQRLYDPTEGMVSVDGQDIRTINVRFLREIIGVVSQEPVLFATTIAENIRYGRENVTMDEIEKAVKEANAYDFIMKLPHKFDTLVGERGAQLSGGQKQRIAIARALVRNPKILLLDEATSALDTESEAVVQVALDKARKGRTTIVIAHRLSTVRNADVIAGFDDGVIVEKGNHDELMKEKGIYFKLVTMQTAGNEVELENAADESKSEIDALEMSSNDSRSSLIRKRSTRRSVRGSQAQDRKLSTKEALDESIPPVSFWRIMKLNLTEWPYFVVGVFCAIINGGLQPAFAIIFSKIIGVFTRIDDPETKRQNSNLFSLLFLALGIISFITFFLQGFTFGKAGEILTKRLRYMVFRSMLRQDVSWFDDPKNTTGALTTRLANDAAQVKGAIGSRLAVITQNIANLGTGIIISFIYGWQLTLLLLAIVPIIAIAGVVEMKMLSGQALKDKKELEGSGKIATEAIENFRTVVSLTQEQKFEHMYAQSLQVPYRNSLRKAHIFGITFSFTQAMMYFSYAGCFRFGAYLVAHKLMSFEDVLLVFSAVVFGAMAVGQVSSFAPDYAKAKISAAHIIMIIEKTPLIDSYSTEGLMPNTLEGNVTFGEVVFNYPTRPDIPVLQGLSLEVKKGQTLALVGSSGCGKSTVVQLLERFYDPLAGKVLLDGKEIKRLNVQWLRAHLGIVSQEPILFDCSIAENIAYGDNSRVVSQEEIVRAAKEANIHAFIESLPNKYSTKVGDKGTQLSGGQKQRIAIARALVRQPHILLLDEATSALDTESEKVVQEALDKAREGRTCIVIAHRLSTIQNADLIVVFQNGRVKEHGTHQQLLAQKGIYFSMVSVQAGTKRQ

[6] = target: T1, Cannabinoid receptor 1; assay: In vitro cannabinoid receptor 1 antagonism of [3H]arachidonic acid release by CHO cells; type: functional, cell-based; details: read-out: pA2 (converted)
[7] = target: P-glycoprotein (ABCB1) (Homo sapiens, UniProt P08183); assay: P-glycoprotein (Pgp) factor was expressed as the ratio ofthe bottom to top transport and top to bottom transport; type: functional; details: not told
Chain of P-glycoprotein (ABCB1) (P08183 whole entry): as above

Chain of Cannabinoid receptor 2 (P34972 whole entry): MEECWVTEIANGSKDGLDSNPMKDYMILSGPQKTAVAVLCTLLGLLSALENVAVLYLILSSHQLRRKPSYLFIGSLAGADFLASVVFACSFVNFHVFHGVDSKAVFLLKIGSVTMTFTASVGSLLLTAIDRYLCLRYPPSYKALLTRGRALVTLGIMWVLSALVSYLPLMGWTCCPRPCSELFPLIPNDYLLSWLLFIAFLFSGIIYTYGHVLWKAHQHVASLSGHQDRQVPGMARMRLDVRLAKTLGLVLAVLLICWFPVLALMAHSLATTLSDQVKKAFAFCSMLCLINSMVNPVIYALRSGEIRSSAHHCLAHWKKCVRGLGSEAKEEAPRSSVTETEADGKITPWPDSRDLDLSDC
T1 sequence (P21554 whole entry): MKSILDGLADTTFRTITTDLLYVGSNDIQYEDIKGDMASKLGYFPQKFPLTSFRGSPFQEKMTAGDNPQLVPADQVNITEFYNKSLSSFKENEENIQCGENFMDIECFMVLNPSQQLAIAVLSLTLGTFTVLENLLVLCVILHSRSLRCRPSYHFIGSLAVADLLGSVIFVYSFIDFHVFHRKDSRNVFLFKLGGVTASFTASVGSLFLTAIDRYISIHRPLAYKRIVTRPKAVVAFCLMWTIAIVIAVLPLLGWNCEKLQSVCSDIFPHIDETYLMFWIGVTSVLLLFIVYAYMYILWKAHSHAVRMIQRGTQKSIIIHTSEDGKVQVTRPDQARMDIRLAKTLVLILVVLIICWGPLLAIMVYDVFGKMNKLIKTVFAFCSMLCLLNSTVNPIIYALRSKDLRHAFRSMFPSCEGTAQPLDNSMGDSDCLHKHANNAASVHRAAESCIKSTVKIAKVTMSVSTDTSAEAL

SMILES	Ki [1]	Ki [2]	ED50 [3]	LED [4]	Transport [5]	Kb [6]	efflux ratio [7]
Cc1c(C(=O)NN2CCCCC2)nc(-c2ccc(Cl)cc2Cl)n1-c1ccc(F)cc1	52 nM	765 nM					
Cc1c(C(=O)NN2CCCCC2)nn(-c2ccc(Cl)cc2Cl)c1-c1ccc(Cl)cc1 [RIMONABANT]			3.2 mg/kg	3 mg/kg	17.2%		
CCN(CC)C(=O)c1nc(-c2ccc(Cl)cc2Cl)n(-c2ccc(Cl)cc2)c1C	828 nM	2520 nM				39.8 nM	
Cc1c(C(=O)NN2CCCCC2)nc(-c2ccc(Cl)cc2Cl)n1-c1ccc(Cl)cn1		758 nM					
Cl.Cl.O=C(NN1CCCCC1)c1nc(-c2ccc(Cl)cc2Cl)n(-c2ccc(Cl)cc2)n1	356 nM	3560 nM	23.6 mg/kg	>30 mg/kg	28.3%	5.01 nM	1.5
Cc1c(C(=O)NC2CC3CCC2C3)nc(-c2ccc(Cl)cc2Cl)n1-c1ccc(Cl)cc1 (stereo not given)	19 nM	54 nM				0.794 nM	
Cc1c(C(=O)NN2CCCCC2)nc(-c2ccc(Cl)cc2Cl)n1-c1ccc(C(F)(F)F)cc1	29 nM	634 nM				2.51 nM	
Cc1c(C(=O)NC2CCCC2)nc(-c2ccc(Cl)cc2Cl)n1-c1ccc(Cl)cc1	33 nM	357 nM					
Cc1c(C(=O)NC2CCCCCC2)nc(-c2ccc(Cl)cc2Cl)n1-c1ccc(Cl)cc1	35 nM	349 nM					
O=C(NN1CCCCC1)c1nc(-c2ccc(Cl)cc2)c(-c2ccc(Cl)cc2Cl)s1	> 1000 nM	4670 nM				63.1 nM	
Cc1c(C(=O)OC(C)(C)C)nc(-c2ccc(Cl)cc2Cl)n1-c1ccc(Cl)cc1	94 nM	815 nM				2.51 nM	
Cc1c(C(=O)N2CCC(O)CC2)nc(-c2ccc(Cl)cc2Cl)n1-c1ccc(Cl)cc1		3960 nM					
Cc1c(C(=O)NN2CCCC2)nc(-c2ccc(Cl)cc2Cl)n1-c1ccc(Cl)cc1	27 nM	774 nM					
CCc1c(C(=O)NN2CCCCC2)nc(-c2ccc(Cl)cc2Cl)n1-c1ccc(Cl)cc1	14 nM	430 nM	15.8 mg/kg	30 mg/kg		1 nM	
O=C(NN1CCCCC1)c1nc(-c2ccc(Cl)cc2Cl)n(-c2ccc(Cl)cc2)c1CF	36 nM	906 nM				1.26 nM	
Cc1c(C(=O)NCc2ccc(C(F)(F)F)cc2)nc(-c2ccc(Cl)cc2Cl)n1-c1ccc(Cl)cc1	171 nM	1980 nM					
Cc1c(C(=O)NOC(C)(C)C)nc(-c2ccc(Cl)cc2Cl)n1-c1ccc(Cl)cc1	333 nM	242 nM				6.31 nM	

SMILES	Ki [1]	Ki [2]	ED50 [3]	LED [4]	Transport [5]	Kb [6]	efflux ratio [7]
O=C(NN1CCCCC1)c1nc(-c2ccc(Cl)cc2Cl)c(-c2ccc(Cl)cc2)s1	227 nM	5840 nM	> 30 mg/kg		8.3%	7.94 nM	1.7
Cc1c(C(=O)NN2CCCCC2)nc(-c2ccc(Cl)cc2Cl)n1-c1ccc(Br)cc1	60 nM	489 nM				3.16 nM	
Cc1c(C(=O)N[C@H]2CC[C@H](O)CC2)nc(-c2ccc(Cl)cc2Cl)n1-c1ccc(Cl)cc1	399 nM	3470 nM				50.1 nM	
Cc1c(C(=O)NN2CC3CCCC3C2)nc(-c2ccc(Cl)cc2Cl)n1-c1ccc(Cl)cc1 (stereo not given)	40 nM	1410 nM					
O=C(NN1CCCCC1)c1nc(-c2ccc(Cl)cc2Cl)n(-c2ccc(Cl)cc2)c1Br	23 nM	746 nM				3.98 nM	
COc1ccc(-n2c(-c3ccc(Cl)cc3Cl)nc(C(=O)NN3CCCCC3)c2C)cc1	106 nM	326 nM				2 nM	
Cc1c(C(=O)NN2CCCCCC2)nc(-c2ccc(Cl)cc2Cl)n1-c1ccc(Cl)cc1	64 nM	505 nM				2 nM	
O=C(NN1CCCCC1)c1nc(-c2ccc(Cl)cc2)n(-c2ccc(Cl)cc2Cl)n1	382 nM	5440 nM				25.1 nM	
Cc1c(C(=O)NN2CCOCC2)nc(-c2ccc(Cl)cc2Cl)n1-c1ccc(Cl)cc1	197 nM	3300 nM					
Cc1c(C(=O)NC2CCCCC2)nc(-c2ccc(Cl)cc2Cl)n1-c1ccc(Cl)cc1	35 nM	160 nM				0.794 nM	
N#Cc1c(C(=O)NN2CCCCC2)nc(-c2ccc(Cl)cc2Cl)n1-c1ccc(Cl)cc1	30 nM	1590 nM					
Cc1c(C(=O)NN2CCCCC2)nc(-c2ccc(Cl)cc2Cl)n1-c1ccc(Cl)cc1		608 nM	2.4 mg/kg	10 mg/kg	24.2%	2.51 nM	1.2
O=C(NN1CCCCC1)c1cn(-c2ccc(Cl)cc2)c(-c2ccc(Cl)cc2Cl)n1	23 nM	542 nM	11.7 mg/kg	>30 mg/kg			
Cc1c(C(=O)N2CCc3ccccc3C2)nc(-c2ccc(Cl)cc2Cl)n1-c1ccc(Cl)cc1	34 nM	696 nM					
Cc1c(C(=O)NN2CCCCC2)nc(-c2ccc(Cl)cc2)n1-c1ccc(Cl)cc1Cl	403 nM	208 nM	> 30 mg/kg			20 nM	
O=C(NN1CCCCC1)c1nc(-c2ccc(Cl)cc2Cl)n(-c2ccc(Cl)cc2)c1Cl	27 nM	823 nM				3.16 nM	
